Converted amounts (≈) assume the structure as drawn. The source made the active and inactive calls. The rule behind the calls is not given here.
Legend:
Mus musculus [1] = species: Mus musculus; assay: Inhibition of Hedgehog signaling pathway in Sufu-deficient mouse C3H10T1/2 cells assessed as reduction in oxysterol-induced Gli1 mRNA expression at 1 uM after 24 hrs by q-PCR analysis
Mus musculus [2] = species: Mus musculus; assay: Inhibition of Hedgehog signaling pathway in Sufu-deficient mouse C3H10T1/2 cells assessed as reduction in oxysterol-induced Gli1 mRNA expression at 5 uM after 24 hrs by q-PCR analysis
Mus musculus [3] = species: Mus musculus; assay: Inhibition of Hedgehog signaling pathway in mouse C3H10T1/2 cells assessed as residual oxysterol-induced Gli1 mRNA expression at 5 uM after 24 hrs by q-PCR analysis relative to oxysterol alone
[4] = Inhibition of Hedgehog signaling pathway in mouse ASZ001 cells assessed as reduction in […] Gli1 mRNA expression after 48 hrs by q-PCR analysis; type: cell-based; conditions: ASZ001, 48 h
[5] = Inhibition of Hedgehog signaling pathway in mouse C3H10T1/2 cells assessed as reduction in oxysterol-induced Gli1 mRNA expression after 24 hrs by q-PCR analysis; type: cell-based; conditions: C3H 10T1/2, 24 h
[6] = Kinetic solubility of the compound in pH 7.4 phosphate buffered saline; type: physicochemical; conditions: read-out: Kinetic_solubility
Method in brief: (§1)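 Kinetic solubility was run in PBS at pH 4.0 and at pH 7.4 under a standard contract protocol. Compound concentration was measured by LC-MS/MS.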

Medulloblastoma cell = assay: Antiproliferative activity against medulloblastoma cells derived from conditional patched knockout mouse after 48 hrs by [3H]-thymidine incorporation assay; type: functional
Method in brief: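 Primary tumour cells from Math1-Cre;Ptc fl/fl medulloblastoma were isolated and cultured in vitro, then incubated with analogue for 48 h in a proliferation assay. GI50 is mean ± SEM of at least two separate experiments performed in triplicate.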

[7] = Clearance in human liver microsomes assessed per mg protein at 1 uM by LC-MS/MS analysis
[8] = Kinetic solubility of the compound in pH 4 phosphate buffered saline; type: physicochemical; conditions: read-out: Kinetic_solubility; method in brief: as §1
[9] = Half life in human liver microsomes at 1 uM by LC-MS/MS analysis
[10] = molecular target: T1, Vitamin D3 receptor (Mus musculus) (UniProt P48281); assay: Activation of VDR in mouse ASZ001 cells assessed as change in Cyp24A1 mRNA expression at 5 uM after 48 hrs by q-PCR analysis relative to control; type: cell-based
T1 sequence (whole entry): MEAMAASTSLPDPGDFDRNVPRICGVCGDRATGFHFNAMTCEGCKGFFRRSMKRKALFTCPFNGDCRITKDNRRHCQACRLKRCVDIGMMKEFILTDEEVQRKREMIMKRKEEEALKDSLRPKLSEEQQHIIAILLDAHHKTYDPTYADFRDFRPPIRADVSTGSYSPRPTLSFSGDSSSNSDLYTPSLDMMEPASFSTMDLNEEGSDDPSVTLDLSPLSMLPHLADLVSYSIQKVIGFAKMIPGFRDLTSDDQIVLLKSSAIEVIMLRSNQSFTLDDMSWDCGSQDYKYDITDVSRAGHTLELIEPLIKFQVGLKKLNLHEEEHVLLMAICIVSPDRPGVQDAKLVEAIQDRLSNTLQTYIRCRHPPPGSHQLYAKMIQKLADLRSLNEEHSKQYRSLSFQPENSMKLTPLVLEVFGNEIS

[11] = molecular target: T1, Vitamin D3 receptor (Mus musculus); assay: Activation of VDR in mouse C3H10T1/2 cells assessed as change in Cyp24A1 mRNA expression at 5 uM after 24 hrs by q-PCR analysis relative to control; type: cell-based
Vitamin D3 receptor = molecular target: T2, Vitamin D3 receptor (Mus musculus, UniProt P48281); assay: Activation of VDR in mouse ASZ001 cells assessed as change in Cyp24A1 mRNA expression after 48 hrs by q-PCR analysis; type: cell-based
T2 sequence (P48281 whole entry): T1 sequence (whole entry)
Method in brief: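 In ASZ001 cells, full dose-response Cyp24A1 mRNA measurement by qPCR was done relative to DMSO control (1.0). EC50 values are mean ± SEM of at least two separate experiments performed in triplicate.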

[12] = molecular target: T1, Vitamin D3 receptor (Mus musculus); assay: Activation of VDR in mouse ASZ001 cells assessed as change in Cyp24A1 mRNA expression at 2.5 uM after 48 hrs by q-PCR analysis relative to control; type: cell-based
[13] = molecular target: T1, Vitamin D3 receptor (Mus musculus); assay: Activation of VDR in mouse ASZ001 cells assessed as change in Cyp24A1 mRNA expression at 1 uM after 48 hrs by q-PCR analysis relative to control; type: cell-based
Mus musculus [14] = species: Mus musculus; assay: Inhibition of Hedgehog signaling pathway in VDR-deficient mouse C3H10T1/2 cells assessed as change in CYP24A1 mRNA expression at 1 uM after 24 hrs by q-PCR analysis; parameters: scale not given: the % may be the effect or the level left
[15] = Inhibition of Hedgehog signaling pathway in VDR-deficient mouse C3H10T1/2 cells assessed as reduction in oxysterol-induced Gli1 mRNA expression after 24 hrs by q-PCR analysis; conditions: C3H 10T1/2, 24 h
Mus musculus [16] = species: Mus musculus; assay: Inhibition of Hedgehog signaling pathway in VDR-deficient mouse C3H10T1/2 cells assessed as reduction in oxysterol-induced Gli1 mRNA expression at 5 uM after 24 hrs by q-PCR analysis
Mus musculus [17] = species: Mus musculus; assay: Inhibition of Hedgehog signaling pathway in Sufu-deficient mouse C3H10T1/2 cells assessed as change in CYP24A1 mRNA expression at 5 uM after 24 hrs by q-PCR analysis; parameters: scale not given: the % may be the effect or the level left
[18] = Inhibition of Hedgehog signaling pathway in Sufu-deficient mouse C3H10T1/2 cells assessed as reduction in oxysterol-induced Gli1 mRNA expression after 24 hrs by q-PCR analysis; conditions: C3H 10T1/2, 24 h
Mus musculus [19] = species: Mus musculus; assay: Inhibition of Hedgehog signaling pathway in VDR-deficient mouse C3H10T1/2 cells assessed as change in CYP24A1 mRNA expression at 5 uM after 24 hrs by q-PCR analysis; parameters: scale not given: the % may be the effect or the level left

Compound | % Gli1 activity (Mus musculus [3]) [%] | IC50 [4] [nM] | IC50 [5] [nM] | solubility kinetic [6] [µg/mL] | GI50 (Medulloblastoma cell) [nM] | CLH [7] | solubility kinetic [8] [µg/mL] | half-life at 1 µM ([9]; liver microsomes) [min] | Activity [10] [%] | Activity [11] [%] | EC50 (Vitamin D3 receptor) [nM] | other results
CS(=O)(=O)c1ccc(C(=O)Nc2ccc(Cl)c(-c3ccccn3)c2)c(Cl)c1 [VISMODEGIB] | 0.9 | 40 | 82 |  |  |  |  |  |  |  |  | inhibition (Mus musculus [1]): inactive; Hedgehog inhibition activity call (active/not active) (Mus musculus [2]): Active
CC(C)CCC[C@@H](C)[C@H]1CC[C@H]2[C@H](Nc3ccc(O)cc3)CCC[C@]12C |  |  |  | 0.00026 (≈ 0.000727 µM) | 2100 | < 3 | 0.00075 (≈ 0.0021 µM) | > 231 |  |  |  | 
COC(C)(C)CCC[C@@H](C)[C@H]1CC[C@H]2[C@H](CNc3cccc(O)c3)CCC[C@]12C | 3.7 | 700 | 1100 | 0.12 (≈ 0.299 µM) |  | 16 | 0.06 (≈ 0.149 µM) | 43 | 2400 | 27 | 600 | 
CC(C)CCC[C@@H](C)[C@H]1CC[C@H]2[C@@H](OC(=O)c3cccc(O)c3)CCC[C@]12C |  |  |  | 0.67 (≈ 1.73 µM) | > 10000 | < 3 | 0.16 (≈ 0.414 µM) | > 231 |  |  |  | 
CC(C)CCC[C@@H](C)[C@H]1CC[C@H]2[C@H](CNc3ccc(O)cc3)CCC[C@]12C | 1.9 | 600 | 600 | 0.0027 (≈ 0.00727 µM) | 2100 | < 3 | 0.00013 (≈ 0.00035 µM) |  |  | 8.9 |  | Activity [12]: 5.8%; half-life at 1 µM ([9]; microsomes): > 231 min
C[C@H](CCCC(C)(C)O)[C@H]1CC[C@H]2[C@H](CNc3cccc(O)c3)CCC[C@]12C | 4.1 | 1300 | 1700 |  | 1600 |  |  |  | 8.4 | 34 | > 10000 | 
COC(C)(C)CCC[C@@H](C)[C@H]1CC[C@H]2[C@@H](OC(=O)c3cccc(O)c3)CCC[C@]12C | 0.7 | 1000 | 1600 | 0.0023 (≈ 0.00552 µM) |  | 15 | 0.0027 (≈ 0.00648 µM) |  | 14 | 14 | > 10000 | half-life at 1 µM ([9]; microsomes): 49 min
CC(C)CCC[C@@H](C)[C@H]1CC[C@H]2[C@@H](Nc3ccccc3)CCC[C@]12C | 98 |  |  |  |  |  |  |  |  | 1.2 |  | 
COc1cccc(N[C@H]2CCC[C@]3(C)[C@@H]([C@H](C)CCCC(C)C)CC[C@@H]23)c1 | 110 |  |  |  |  |  |  |  |  | 1.9 |  | 
C[C@H](CCCC(C)(C)O)[C@H]1CC[C@H]2[C@H](CNc3ccc(O)cc3)CCC[C@]12C | 5.6 | 500 | 400 |  |  |  |  |  | 140 | 6.1 | 1300 | 
CC(C)CCC[C@@H](C)[C@H]1CC[C@H]2[C@H](CNc3cccc(O)c3)CCC[C@]12C | 13 | 1200 | 3800 |  |  |  |  |  |  | 13 |  | Activity [12]: 7.8%
CCC(CC)(c1ccc(OCC(O)CO)c(C)c1)c1ccc(OCC(O)C(C)(C)C)c(C)c1 (centres undefined) [LG-190178] |  | 0.23 | 0.25 |  |  |  |  |  |  |  | 7.7 | Activity [13]: 13000%; Activity (Mus musculus [14]): 250%; IC50 [15]: 1900 nM
COc1ccc(N[C@H]2CCC[C@]3(C)[C@@H]([C@H](C)CCCC(C)C)CC[C@@H]23)cc1 | 73 |  |  |  |  |  |  |  |  | 2.4 |  | 
CC(C)CCC[C@@H](C)[C@H]1CC[C@H]2[C@@H](Nc3ccc4c(c3)OCO4)CCC[C@]12C | 110 |  |  |  |  |  |  |  |  | 6.1 |  | 
C[C@H](CCCC(C)(C)O)[C@H]1CC[C@H]2[C@@H](OC(=O)c3cccc(O)c3)CCC[C@]12C | 2.9 | 400 | 1600 | 0.031 (≈ 0.077 µM) | > 10000 | 15 | 0.048 (≈ 0.119 µM) | 47 | > 30000 | 27000 | 400 | 
CC(C)CCC[C@@H](C)[C@H]1CC[C@H]2[C@@H](NC(=O)c3cccc(O)c3)CCC[C@]12C |  |  |  | 0.68 (≈ 1.76 µM) |  | < 3 | 0.27 (≈ 0.7 µM) | > 231 |  |  |  | 
C=C1CC[C@H](O)C/C1=C/C=C1\CCC[C@]2(C)[C@@H]([C@H](C)CCCC(C)C)CC[C@@H]12 [CHOLECALCIFEROL] |  |  |  |  | 5800 |  |  |  |  |  | 900 | inhibition (Mus musculus [16]): inactive; inhibition (Mus musculus [2]): inactive; Activity (Mus musculus [17]): 2.9%; IC50 [18]: > 10000 nM; IC50 [15]: 4500 nM; Activity (Mus musculus [19]): 5.5%
C[C@H](CCCC(C)(C)O)[C@H]1CC[C@H]2[C@@H](Nc3ccc(O)cc3)CCC[C@]12C | 11 | 200 | 890 to 900 | 0.0042 (≈ 0.0112 µM) | 2200 |  | 2.4 (≈ 6.42 µM) |  | > 30000 | 15000 | 600 | inhibition (Mus musculus [16]): inactive; Hedgehog inhibition activity call (active/not active) (Mus musculus [2]): inactive; Activity (Mus musculus [17]): 51%; IC50 [18]: 2900 nM; IC50 [15]: 4900 nM; Activity (Mus musculus [19]): 140%
C[C@H](CCCC(C)(C)O)[C@H]1CC[C@H]2[C@@H](Nc3cccc(O)c3)CCC[C@]12C | 5.9 | 100 | 1300 |  | 5300 |  |  |  | > 30000 | > 30000 | 100 | 
CC(C)CCC[C@@H](C)[C@H]1CC[C@H]2[C@@H](NCc3ccc(O)cc3)CCC[C@]12C | 4.6 | 300 | 3100 |  |  |  |  |  | 1.1 | 24 |  | 
CC(C)CCC[C@@H](C)[C@H]1CC[C@H]2[C@@H](Nc3ccc(O)cc3)CCC[C@]12C |  |  | 400 | 0.0026 (≈ 0.00727 µM) |  | 12 | 0.00062 (≈ 0.00173 µM) | 57 |  | 45 |  | inhibition (Mus musculus [16]): inactive; Hedgehog inhibition activity call (active/not active) (Mus musculus [2]): inactive; Activity (Mus musculus [17]): 1.2%; IC50 [18]: 3100 nM; IC50 [15]: 3900 nM; Activity (Mus musculus [19]): 8.1%
COC(C)(C)CCC[C@@H](C)[C@H]1CC[C@H]2[C@@H](Nc3cccc(O)c3)CCC[C@]12C | 3.3 | 600 | 2300 | 0.014 (≈ 0.0361 µM) |  | < 3 | 0.017 (≈ 0.0439 µM) | > 231 | 11000 | 89 | 700 | 
